The target in data set [1] is T1, Δ21TgCEN1 (Toxoplasma gondii, UniProt A0A125YHX7).
T1 sequence (A0A125YHX7 22-169): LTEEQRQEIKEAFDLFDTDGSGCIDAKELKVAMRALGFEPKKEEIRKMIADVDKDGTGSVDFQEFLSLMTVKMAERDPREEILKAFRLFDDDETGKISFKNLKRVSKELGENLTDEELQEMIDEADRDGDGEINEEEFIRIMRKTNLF
In words: DLS particle size / count rate of Δ21TgCEN1. The class given is physicochemical. The note with it: all other conditions: temperature, protein concentration, KCl, ANS. In short, it runs like this: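 Recombinant tag-free Δ21TgCEN1 from E. coli Rosetta (Ni affinity, TEV cleavage). For DLS, 10 µM protein in 20 mM Tris–HCl, 20 mM KCl pH 7.5 with 1 mM CaCl2 at 37°C was spun at 21 000 g for ≥30 min, then measured before and after adding 50 µM N21 peptide. Diameter was reported as number distribution. In parallel, A340 turbidity of 20 µM protein was followed over time.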

The target of data set [2] is T1, Δ21TgCEN1. In words: Turbidimetry at 340 nm, Δ21TgCEN1. It counts as physicochemical. In short, it runs like this: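 Construct lacking residues 1–21 (E. coli Rosetta) at 20 µM in 20 mM Tris–HCl, 20 mM KCl pH 7.5, 1 mM CaCl2, 37°C. A340 followed over time, before and after adding 50 µM synthetic N-terminal peptide (residues 1–21). Peptide alone with CaCl2 run as a control trace.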

The conditions of data set [3]: via N-terminal EF-hands, in vitro; cited from earlier work.
Data set [4] concerns TgCEN1. In words: Turbidimetry at 340 nm, TgCEN1 self-assembly. It counts as physicochemical, Toxoplasma gondii. The method in brief:
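Full-length protein (E. coli Rosetta) at 20 µM in 20 mM Tris–HCl, 20 mM KCl pH 7.5, 37°C, A340 recorded versus time. Run with 1 mM CaCl2, with 1 mM EGTA, or with EGTA added to Ca2+-saturated protein. Ca2+ series 5–2000 µM, read at 25 min versus metal/protein ratio. Also varied: temperature 4–45°C, protein 5–50 µM, KCl 0–150 mM, and 600 µM ANS.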

The subject of data set [5] is TgCEN1. Put plainly: DLS thermal ramping of TgCEN1. The note with it: 5 µM protein, 1 mM CaCl2, pH 7.5. The class given is physicochemical, Toxoplasma gondii. In short, it runs like this: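 Full-length recombinant protein (E. coli Rosetta) at 5 µM with 1 mM CaCl2 in 20 mM Tris–HCl, 20 mM KCl pH 7.5, clarified by centrifugation. Temperature stepped from 15 to 45°C in 1°C increments, with DLS size measured at each step. Z-average (intensity-weighted mean hydrodynamic size) recorded; midpoint from logistic fit.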

The test system of data set [6] is TgCEN1. Put plainly: DLS particle size of TgCEN1. It counts as physicochemical, Toxoplasma gondii.
Data set [7] relates to N-TgCEN1. Put plainly: DLS particle size of N-TgCEN1. The class given is physicochemical, Toxoplasma gondii. Particulars: 10 µM. The method in brief: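 Domains produced in E. coli Rosetta: N-domain residues 1–94 and C-domain 95–169. […] 10 µM protein in 20 mM Tris–HCl pH 7.5, 1 mM CaCl2, at selected KCl concentrations or with 600 µM ANS. Samples centrifuged at 21 000 g for ≥30 min; filtered buffers. Hydrodynamic diameter reported as number distribution (633 nm laser, 173°).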

The subject of data set [8] is N-TgCEN1. In words: Turbidimetry at 340 nm, N-TgCEN1. The note with it: 20 µM, 1 mM CaCl2, 20 mM KCl pH 7.5, 37°C. The class given is physicochemical, Toxoplasma gondii. The method in brief: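 Recombinant N-domain (1–94) or C-domain (95–169), Ni-affinity purified. A340 followed over time in a 1 cm cuvette. Standard conditions: 20 µM protein, 20 mM Tris–HCl, 20 mM KCl pH 7.5, 1 mM CaCl2, 37°C. Conditions also varied: CaCl2 0–2 mM, temperature 4–45°C, protein 5–50 µM, KCl 0–150 mM, or 600 µM ANS added.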

“And” between values parts separate entries of the source, which are not always exact repeats. Equal values may be shown once. “Also recorded” adds a separate entry of the source.

B1: Δ21TgCEN1: truncated variant of TgCEN1 lacking the first 21 residues (22–169) (protein)
chain: T1 sequence (A0A125YHX7 22-169)
For B1, the “turbidity or size distribution changes” value in the data set with Δ21TgCEN1 [1] is “No changes in turbidity or size distribution”. Also, the “turbidity at 340 nm” value with Δ21TgCEN1 [2] (1 mM CaCl2, same conditions as full-length (20 µM, 37°C, pH 7.5)) is listed as “no changes in turbidity at 340 nm”. The self-assembly process result with Δ21TgCEN1 [2] (removal of the first 21 residues, Ca^2+) was “completely abolished”.

B2: TgCEN1: centrin isoform 1 from Toxoplasma gondii, full-length, overexpressed in E. coli (protein)
chain: MHSRKGASSLPRGRGAGKKTELTEEQRQEIKEAFDLFDTDGSGCIDAKELKVAMRALGFEPKKEEIRKMIADVDKDGTGSVDFQEFLSLMTVKMAERDPREEILKAFRLFDDDETGKISFKNLKRVSKELGENLTDEELQEMIDEADRDGDGEINEEEFIRIMRKTNLF
In the case of B2, the “Ca^2+ ions bound” value in data set [3] was “two Ca^2+ ions; also recorded: two high affinity Ca^2+-binding sites in the N-lobe”. For the same molecule, in the data set with TgCEN1 [4] (0–150 mM KCl, 20 mM Tris–HCl pH 7.5, 1 mM CaCl2, 37°C), the “self-assembly at high ionic strength (turbidity at 340 nm)” value was “clear inhibition of self-assembly process at high ionic strength”. Further, the “turbidity at 340 nm” value in the data set on TgCEN1 [4] (20 µM, 1 mM CaCl2, 20 mM Tris–HCl, 20 mM KCl pH 7.5, 37°C) is given as “clear increase in turbidity”; in the data set with TgCEN1 [4] (EGTA added to Ca^2+-saturated TgCEN1, 20 µM, pH 7.5, 37°C) it was “significantly reduced”. In addition, the “turbidity change on Mg^2+ addition” value in the data set with TgCEN1 [4] (Mg^2+ up to 10 mM, data not shown) was “No changes in the turbidity profiles”. The “self-assembly rate and plateau (turbidity at 340 nm)” value is “faster self-assembly process and a higher plateau” in the data set on TgCEN1 [4] (increasing TgCEN1 concentration (5–50 µM), 1 mM CaCl2, 37°C); “increase in the slope of the growth phase at 340 nm and a higher plateau” in the data set on TgCEN1 [4] (increasing temperature (4–45°C), 1 mM CaCl2). Besides, in the data set on TgCEN1 [4] (protein concentrations less than 5 µM), the “light scattering below threshold concentration” value was “Low light scattering”. The z-average hydrodynamic diameter in the data set on TgCEN1 [5] (15°C) was ~230 nm; in the data set on TgCEN1 [5] (45°C), ~470 nm. For the same molecule, the hydrodynamic diameter with TgCEN1 [6] (10 µM, 1 mM CaCl2, 20 mM Tris–HCl, 20 mM KCl pH 7.5, 37°C, DLS number distribution, no additive) is 570 ± 5 nm and ~570 nm; in the data set with TgCEN1 [6] (high ionic strength (KCl), 20 mM Tris–HCl pH 7.5, 1 mM CaCl2, 37°C) it was ~7 nm; with TgCEN1 [6] (low salt concentrations, 20 mM Tris–HCl pH 7.5, 1 mM CaCl2, 37°C), 600–800 nm. This molecule gave a number-averaged hydrodynamic diameter in the data set on TgCEN1 [6] (10 µM, absence of Ca^2+ (1 mM EGTA), 20 mM Tris–HCl, 20 mM KCl pH 7.5, 37°C, DLS number distribution) of 7.54 ± 0.01 nm. For the same molecule, in the data set with TgCEN1 [6] (150 mM KCl, 1 mM CaCl2, 37°C), the association state entry was “monomeric in solution”.

B3: N-TgCEN1: N-terminal domain of TgCEN1, 1–94 aa (protein)
chain: MHSRKGASSLPRGRGAGKKTELTEEQRQEIKEAFDLFDTDGSGCIDAKELKVAMRALGFEPKKEEIRKMIADVDKDGTGSVDFQEFLSLMTVKM
modifications: left off: His tag (from the Nickel affinity chromatography), end not stated, cleaved
Consider B3, for which the particle diameter in the data set with N-TgCEN1 [7] (1 mM CaCl2, 20 mM Tris–HCl, 20 mM KCl pH 7.5) worked out at 250 ± 1 nm. For the same molecule, in the data set with N-TgCEN1 [7] (selected KCl concentrations, 1 mM CaCl2, DLS), the “association at high ionic strength” value is listed as “inhibition of association process”. In the data set with N-TgCEN1 [8], the “turbidity at 340 nm” value is reported as “no turbidity changes at 340 nm”.

These data come from PMC8286830 (Biochemical Journal, 2021).
